These results are taken from ChEMBL document CHEMBL1149637, “Design, synthesis, and evaluation of potential inhibitors of brassinin glucosyltransferase, a phytoalexin detoxifying enzyme from Sclerotinia sclerotiorum” (Bioorg Med Chem, 2007).

In general, inhibition refers to the change of the read-out against control, counted positive when it falls. In general, half-life refers to the time needed for the level to fall by half in the phase considered.

The test system of series [1] is Sclerotinia sclerotiorum. Nature of the series: Inhibition of Sclerotina sclerotiorums brassinin glucosyl transferase assessed as percent relative activity in relative to brassinin at 0.30 mM. More on the design: scale not given: the % may be the effect or the level left. An outline of the steps:
(§1)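 Crude cell-free homogenate from clone #33 grown 7 days in PDB, induced with camalexin (0.05 mM final, 24 h). Mycelia were ground in ice-cold 50 mM Tris-HCl pH 8.0 buffer and centrifuged at 58,545g for 40 min. Inhibitor (from DMSO) was preincubated 30 min at room temperature with extract and UDPG (0.3 mM final). Brassinin (0.3 mM) was added, then 60 min incubation, EtOAc extraction and HPLC quantification of glucosylbrassinin. Protein measured by Bradford. Relative activity = specific activity vs brassinin-only control. Triplicate.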

Series [2] deals with Sclerotinia sclerotiorum. Nature of the series: Antifungal activity against Sclerotina sclerotiorum assessed as growth inhibition at 0.30 mM after 48 hrs. The class given is functional. The procedure, abridged:
(§2)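 S. sclerotiorum clone #33 radial growth assay: mycelial plugs (4 mm, from 3-day-old PDA plates) placed upside down in wells of minimal medium containing compound diluted from 50 mM DMSO stock. Medium-only controls contained 1% DMSO. […] Run in triplicate, at least three times.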

Series [3] has as its system Sclerotinia sclerotiorum. Nature of the series: Antifungal activity against Sclerotina sclerotiorum assessed as growth inhibition at 0.50 mM after 48 hrs. The class given is functional. An outline of the steps:
as §2

In series [4] the test system is Sclerotinia sclerotiorum. Nature of the series: Inhibition of Sclerotina sclerotiorums brassinin glucosyl transferase assessed as percent relative activity in relative to brassinin at 0.60 mM. Also noted: scale not given: the % may be the effect or the level left. An outline of the steps: as §1
The test system of series [5] is Sclerotinia sclerotiorum. Nature of the series: Inhibition of Sclerotina sclerotiorums brassinin glucosyl transferase assessed as specific activity at 0.30 mM. An outline of the steps:
as §1

For series [6], the system named is Sclerotinia sclerotiorum. Nature of the series: Inhibition of Sclerotina sclerotiorums brassinin glucosyl transferase assessed as specific activity at 0.60 mM. An outline of the steps: as §1
The nature of series [7]: Metabolic stability assessed as half life in Sclerotina sclerotiorum. The class given is ADME, organism-based. To be noted: sclerotinia sclerotiorum, Sclerotinia sclerotiorum (whole organism). The procedure, abridged: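 S. sclerotiorum clone #33 mycelial plugs were grown 4 days in minimal medium at 22 ± 1 °C, shaken at 120 rpm under constant light. Compound (0.050 or 0.10 mM final, in CH₃CN 0.5% v/v) was added, then brassinin (0.05 mM final) 10 min later. Samples taken over time were extracted with EtOAc, brassinin was measured by HPLC-DAD, and brassinin half-life was compared with brassinin-only cultures.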

The subject of series [8] is Sclerotinia sclerotiorum. Put plainly: Antifungal activity against Sclerotina sclerotiorum assessed as growth inhibition at 0.10 mM after 48 hrs. It is filed as functional. The procedure, abridged:
as §2

The nature of series [9]: Metabolic stability assessed as half life in Sclerotina sclerotiorum at 0.10 mM. To be noted: sclerotinia sclerotiorum, Sclerotinia sclerotiorum (whole organism). The class given is ADME, organism-based. An outline of the steps: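 Four-day-old mycelial cultures in minimal medium (22 °C, 120 rpm, constant light) received inhibitor (0.050 or 0.10 mM final, in CH₃CN at 0.5% v/v). After 10 min, brassinin (0.05 mM final) was added. Samples were withdrawn over time, EtOAc-extracted and analysed by HPLC-DAD for remaining brassinin. Half-life of brassinin was compared with brassinin-only cultures. An uninoculated medium control was included.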

Series [10] relates to Sclerotinia sclerotiorum. Nature of the series: Antifungal activity against Sclerotina sclerotiorum assessed as growth inhibition at 0.01 mM after 48 hrs. It is filed as functional.
For series [11], the system named is Sclerotinia sclerotiorum. Put plainly: Antifungal activity against Sclerotina sclerotiorum assessed as growth inhibition at 0.05 mM after 48 hrs. It is filed as functional. The procedure, abridged: as §2
The nature of series [12]: Metabolic stability assessed as half life in Sclerotina sclerotiorum at 0.03 mM. It is filed as ADME, organism-based. The conditions noted are these: sclerotinia sclerotiorum, Sclerotinia sclerotiorum (whole organism).
A short description of series [13]: Metabolic stability assessed as half life in Sclerotina sclerotiorum at less than 0.01 mM. The class given is ADME, organism-based. The conditions noted are these: sclerotinia sclerotiorum, Sclerotinia sclerotiorum (whole organism).

Calls of active or inactive are those of the source.

Regarding `COC(=O)c1cnn2ccc(OC)cc12`, the Activity in the series with Sclerotinia sclerotiorum [1] and in the series with Sclerotinia sclerotiorum [4] was 100% in each case. Moreover, the result in the series with Sclerotinia sclerotiorum [2] was inactive. The inhibition at 500 µM in the series on Sclerotinia sclerotiorum [3] was 20%. Further, the Activity (10^-10.mol/mg/min) turned out to be 1.51 in the series with Sclerotinia sclerotiorum [5] and 1.49 in the series on Sclerotinia sclerotiorum [6].

Turning to `CSC(=S)NCc1c[nH]c2ccccc12` [BRASSININ], in series [7], the half-life is 540 min. In the series on Sclerotinia sclerotiorum [2], the inhibition at 300 µM came to 100%. The inhibition at 100 µM with Sclerotinia sclerotiorum [8] amounted to 37%.

As for `Fc1ccc2c(-c3ccccc3)c[nH]c2c1` [6-FLUORO-3-PHENYLINDOLE], in series [9], the half-life at 100 µM was 600 min. For the same molecule, the figures for the Activity in the series with Sclerotinia sclerotiorum [1] and in the series on Sclerotinia sclerotiorum [4] were 23% and 13%, respectively. Further, the inhibition at 10 µM in the series with Sclerotinia sclerotiorum [10] is 65%. In addition, in the series on Sclerotinia sclerotiorum [11], the inhibition at 50 µM came to 87%. Moreover, the Activity (10^-10.mol/mg/min) in the series on Sclerotinia sclerotiorum [5] was determined as 0.34; in the series on Sclerotinia sclerotiorum [6], 0.2. Moreover, the inhibition at 100 µM with Sclerotinia sclerotiorum [8] was determined as 93%.

For the molecule `CSC(=S)NCc1cc2ccccc2o1`, the Activity was found to be 43% in the series on Sclerotinia sclerotiorum [1] and 29% with Sclerotinia sclerotiorum [4]. The inhibition at 300 µM with Sclerotinia sclerotiorum [2] turned out to be 100%. Besides, the half-life at 30 µM in series [12] is 360 min. Moreover, the results for the Activity (10^-10.mol/mg/min) with Sclerotinia sclerotiorum [5] and in the series with Sclerotinia sclerotiorum [6] were 0.64 and 0.43, respectively. Besides, the inhibition at 100 µM in the series with Sclerotinia sclerotiorum [8] worked out at 32%.

In the case of `CSC(=S)NCc1coc2ccccc12`, the half-life at 100 µM in series [9] came to 540 min. Also, the results for the Activity in the series with Sclerotinia sclerotiorum [1] and in the series on Sclerotinia sclerotiorum [4] were 50% and 37%, respectively. The inhibition at 300 µM with Sclerotinia sclerotiorum [2] turned out to be 23%. Also, the inhibition at 500 µM in the series with Sclerotinia sclerotiorum [3] was 45%. The Activity (10^-10.mol/mg/min) is 0.75 with Sclerotinia sclerotiorum [5] and 0.55 with Sclerotinia sclerotiorum [6]. Besides, the result with Sclerotinia sclerotiorum [8] was inactive.

Consider `Fc1ccc2[nH]cc(-c3nccs3)c2c1` [5-FLUOROCAMALEXIN], for which the Activity in the series on Sclerotinia sclerotiorum [1] amounted to 54%; with Sclerotinia sclerotiorum [4], 48%. Besides, the inhibition at 300 µM in the series on Sclerotinia sclerotiorum [2] is 85%. Moreover, in the series with Sclerotinia sclerotiorum [11], the inhibition at 50 µM worked out at 61%. For the same molecule, the Activity (10^-10.mol/mg/min) with Sclerotinia sclerotiorum [5] was 0.81; in the series with Sclerotinia sclerotiorum [6] it was 0.72. Also, the inhibition at 100 µM in the series with Sclerotinia sclerotiorum [8] was determined as 70%.

Turning to `Fc1ccc2c(-c3nccs3)c[nH]c2c1`, the Activity with Sclerotinia sclerotiorum [1] came to 66%; in the series with Sclerotinia sclerotiorum [4], 63%. The Activity (10^-10.mol/mg/min) in the series on Sclerotinia sclerotiorum [5] was determined as 0.97; in the series with Sclerotinia sclerotiorum [6], 1.

For `COc1ccn2ncc(CNC(=S)SC)c2c1`, the Activity in the series on Sclerotinia sclerotiorum [1] amounted to 98%; in the series with Sclerotinia sclerotiorum [4], 99%. For the same molecule, the Activity (10^-10.mol/mg/min) with Sclerotinia sclerotiorum [5] turned out to be 1.47; in the series with Sclerotinia sclerotiorum [6], 1.48.

In the case of `CSC(=S)NCc1cc2ccccc2[nH]1` [ISOBRASSININ], the Activity is 42% with Sclerotinia sclerotiorum [1] and 27% in the series on Sclerotinia sclerotiorum [4]. In the series with Sclerotinia sclerotiorum [2], the inhibition at 300 µM was 100%. The half-life in [13] is 120 min. Moreover, the Activity (10^-10.mol/mg/min) turned out to be 0.63 in the series on Sclerotinia sclerotiorum [5] and 0.41 in the series with Sclerotinia sclerotiorum [6]. The inhibition at 100 µM with Sclerotinia sclerotiorum [8] was found to be 48%.

As for `Fc1cccc2[nH]cc(-c3ccccc3)c12`, the Activity was 37% with Sclerotinia sclerotiorum [1] and 29% with Sclerotinia sclerotiorum [4]. For the same molecule, the inhibition at 10 µM with Sclerotinia sclerotiorum [10] turned out to be 47%. In addition, the inhibition at 50 µM in the series with Sclerotinia sclerotiorum [11] is 100%. The Activity (10^-10.mol/mg/min) worked out at 0.55 in the series with Sclerotinia sclerotiorum [5] and 0.43 with Sclerotinia sclerotiorum [6].

With `c1ccc2c(-c3nccs3)c[nH]c2c1` [CAMALEXIN], the results for the Activity in the series on Sclerotinia sclerotiorum [1] and in the series with Sclerotinia sclerotiorum [4] were 63% and 56%, respectively. The inhibition at 50 µM with Sclerotinia sclerotiorum [11] came out at 81%. For the same molecule, the Activity (10^-10.mol/mg/min) with Sclerotinia sclerotiorum [5] is 0.95; in the series with Sclerotinia sclerotiorum [6], 0.84. For the same molecule, in the series with Sclerotinia sclerotiorum [8], the inhibition at 100 µM came to 100%.

In the case of `c1ccc(-c2cc3ccccc3[nH]2)cc1`, the Activity in the series with Sclerotinia sclerotiorum [1] and with Sclerotinia sclerotiorum [4] was 39% each time. For the same molecule, the Activity (10^-10.mol/mg/min) with Sclerotinia sclerotiorum [5] and with Sclerotinia sclerotiorum [6] was 0.59 in each case.

Consider `c1ccc(-c2coc3ccccc23)cc1`, for which the values for the Activity in the series with Sclerotinia sclerotiorum [1] and in the series on Sclerotinia sclerotiorum [4] were 53% and 42%, respectively. The inhibition at 300 µM with Sclerotinia sclerotiorum [2] came out at 64%. Also, in the series on Sclerotinia sclerotiorum [3], the inhibition at 500 µM stood at 80%. Moreover, the Activity (10^-10.mol/mg/min) with Sclerotinia sclerotiorum [5] was found to be 0.79; in the series on Sclerotinia sclerotiorum [6] it was 0.63. In the series with Sclerotinia sclerotiorum [8], the inhibition at 100 µM was found to be 32%.

In the case of `CC(=O)Nc1cnc2ccccc2c1`, the Activity in the series on Sclerotinia sclerotiorum [1] and with Sclerotinia sclerotiorum [4] was 100% throughout. Also, the outcome in the series on Sclerotinia sclerotiorum [3] was inactive. The Activity (10^-10.mol/mg/min) in the series with Sclerotinia sclerotiorum [5] worked out at 1.58; with Sclerotinia sclerotiorum [6], 1.53.

As to `CSC(=S)NCc1csc2ccccc12`, the figures for the Activity with Sclerotinia sclerotiorum [1] and in the series on Sclerotinia sclerotiorum [4] were 81% and 75%, respectively. Moreover, in the series with Sclerotinia sclerotiorum [2], the inhibition at 300 µM turned out to be 63%. In addition, the inhibition at 500 µM in the series with Sclerotinia sclerotiorum [3] came to 89%. The Activity (10^-10.mol/mg/min) in the series on Sclerotinia sclerotiorum [5] worked out at 1.22; in the series on Sclerotinia sclerotiorum [6] it was 1.12. Further, the inhibition at 100 µM in the series with Sclerotinia sclerotiorum [8] was 10%.

Take `c1ccc(-c2c[nH]c3ccccc23)cc1` [3-PHENYLINDOLE]: in [9], the half-life at 100 µM was 600 min. In addition, the Activity in the series on Sclerotinia sclerotiorum [1] was found to be 23%; with Sclerotinia sclerotiorum [4], 13%. The inhibition at 10 µM in the series on Sclerotinia sclerotiorum [10] came to 78%. Further, the inhibition at 50 µM with Sclerotinia sclerotiorum [11] came to 93%. The Activity (10^-10.mol/mg/min) with Sclerotinia sclerotiorum [5] was 0.35; with Sclerotinia sclerotiorum [6], 0.19. Moreover, in the series with Sclerotinia sclerotiorum [8], the inhibition at 100 µM was found to be 100%.

Take `c1ccc2[nH]c(-c3cscn3)nc2c1` [THIABENDAZOLE]: the inhibition at 500 µM with Sclerotinia sclerotiorum [3] turned out to be 93%. Besides, the inhibition at 100 µM in the series on Sclerotinia sclerotiorum [8] worked out at 86%.

Take `CSC(=S)NCc1c[nH]c2ncccc12`: the values for the Activity with Sclerotinia sclerotiorum [1] and in the series on Sclerotinia sclerotiorum [4] were 68% and 50%, respectively. Besides, in the series on Sclerotinia sclerotiorum [2], the inhibition at 300 µM was determined as 28%. The inhibition at 500 µM with Sclerotinia sclerotiorum [3] was 65%. In addition, the Activity (10^-10.mol/mg/min) is 1.02 in the series on Sclerotinia sclerotiorum [5] and 0.75 in the series on Sclerotinia sclerotiorum [6]. Besides, the result in the series on Sclerotinia sclerotiorum [8] was inactive.
